TAAR1 agonist: human TAAR1 agonists, primary screen, Fluo-8 calcium fluorescence, CHO RD-HGA16 cells; Trace amine-associated receptor 1 (Homo sapiens), Q96RJ0; vehicle wells 0%, saturating PEA agonist 100%; activation, % at 3 µM; hit rate 0.99% among 360,000; AID 624467, 2012;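 active = activation above the mean activation of all test compounds in the run plus 3 SD, cut at about 38% in these data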
Target sequence (Q96RJ0 whole entry, looked up): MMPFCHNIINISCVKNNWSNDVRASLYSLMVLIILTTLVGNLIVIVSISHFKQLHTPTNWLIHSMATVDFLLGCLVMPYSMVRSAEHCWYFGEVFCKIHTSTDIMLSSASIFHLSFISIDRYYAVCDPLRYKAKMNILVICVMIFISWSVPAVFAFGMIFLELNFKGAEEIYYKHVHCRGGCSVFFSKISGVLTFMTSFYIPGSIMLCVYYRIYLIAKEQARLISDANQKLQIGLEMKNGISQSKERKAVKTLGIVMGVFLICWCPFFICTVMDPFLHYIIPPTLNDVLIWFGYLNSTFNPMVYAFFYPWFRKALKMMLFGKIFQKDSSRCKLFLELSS
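System: CHO-derived RD-HGA16 cells with stable Gα16 and human TAAR1 / Times: 17-24 h plating, Fluo-8 75 min 37 °C, 30 min RT / Technique: calcium-sensitive Fluo-8 signal, excitation 470-495, emission 515-575 nm / Measure: % activation relative to PEA EC100 response / Benchmarks: DMSO and PEA EC100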
GPR7 antag: GPR7 receptor antagonists, primary screen, cell-based, fluorescence, single concentration; Neuropeptides B/W receptor type 1 (Homo sapiens), P48145; GPR7-expressing cells, fluorescence antagonist assay; inhibition, % at 4.4 µM; hit rate 1.1% among 290,000; AID 1861, 2009; in the data active = inhibition above about 16%, passing the limit was not always enough;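 note: cells stimulated with the agonist NPW; 0% = agonist with vehicle and 100% = vehicle without agonist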
Target sequence (P48145 whole entry, looked up): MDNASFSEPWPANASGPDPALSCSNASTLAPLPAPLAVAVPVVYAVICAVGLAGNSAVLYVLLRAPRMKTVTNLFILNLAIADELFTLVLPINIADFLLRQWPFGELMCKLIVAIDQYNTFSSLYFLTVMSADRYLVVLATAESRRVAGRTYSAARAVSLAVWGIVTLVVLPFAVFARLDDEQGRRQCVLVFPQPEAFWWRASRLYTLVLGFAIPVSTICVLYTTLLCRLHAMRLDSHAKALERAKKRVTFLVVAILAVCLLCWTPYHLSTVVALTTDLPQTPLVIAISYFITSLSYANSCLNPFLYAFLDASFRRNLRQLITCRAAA
OX1R antag-1: antagonists of human orexin 1 receptor (OX1R) | hit rate 1.8% among 330,000 | OX1R-expressing cells, FRET antagonist read-out | inhibition, % at 6.6 µM | Orexin/Hypocretin receptor type 1 (Homo sapiens), O43613; in the data active = inhibition mostly above about 38%, no sharp cut-off; inactive = mostly below about 40%;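 note: 0% = agonist challenge alone and 100% = reference antagonist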
OX1R antag-2: OX1R (HCRTR1) antagonists, primary screen, fluorescence, CHO/OX1R cells, Fluo-8 calcium, orexin A; Orexin/Hypocretin receptor type 1 (Homo sapiens), O43613; Fluo-8 calcium fluorescence; inhibition, % at 5 µM; hit rate 0.43% among 330,000; AID 434989, 2010;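 active = inhibition above its plate's threshold, mean inhibition of all tested compounds on the plate plus 3 SD, cut at about 37% in these data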;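 note: 0% = orexin A challenge wells and 100% = SB-334867-A antagonist wells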
TAAR1 antag: human TAAR1 antagonists, primary screen, Fluo-8 calcium fluorescence, CHO RD-HGA16 cells. Trace amine-associated receptor 1 (Homo sapiens), Q96RJ0. antagonist. inhibition, % at 3 µM. hit rate 1.5% among 360,000. AID 624466, 2012;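 active = inhibition above a per-plate cutoff, the mean inhibition of test compounds on that plate plus 3 SD, cut at about 49% in these data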;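 note: 0% = DMSO plus EC80 beta-PEA response and 100% = DMSO alone without agonist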
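Assay system: CHO-derived RD-HGA16 cells stably expressing human TAAR1 plus Gα16. Timing: 140 s kinetic read after compound, 140 s after agonist. Technique: kinetic Fluo-8 calcium fluorescence measurement. Measure: % inhibition of agonist calcium response.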
CHO parental Ca: ATP-evoked calcium signal inhibitors, parental CHO, primary screen, counter-screen for OX1R antagonist project, cell-based, fluorescence, Fluo-8 calcium dye. parental CHO-K1, ATP-induced calcium, Fluo-8 fluorescence. inhibition, % at 5.6 µM. hit rate 0.63% among 330,000. AID 463079, 2010;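 active = inhibition above that plate's mean sample inhibition plus 3 SD, cut at about 26% in these data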;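 note: 0% = ATP-challenged DMSO wells and 100% = DMSO wells without ATP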
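Test system: untransfected parental CHO cell line. Compound: one dose, 5.6 µM nominal. Detection: intracellular calcium via Fluo-8 no-wash fluorescent dye. Measure: % inhibition. Benchmarks: ATP-challenged DMSO wells low, unchallenged DMSO wells high.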
OX1R Ca confirm: OX1R (HCRTR1) antagonists, confirmation, fluorescence, CHO/OX1R cells, Fluo-8 calcium, orexin A; AID 492963, 2010; inhibition, % at 5 µM; hit rate 38% among 1,100; shares compounds with OX1R antag-2; orexin A calcium Fluo-8 fluorescence; in the data active = inhibition above about 29%;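 note: 0% = agonist challenge alone and 100% = reference antagonist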
CHO Ca triplic: ATP-evoked calcium inhibition in parental CHO, counter-screen for OX1R antagonist project, cell-based, fluorescence, CHO-K1, triplicate; shares compounds with OX1R antag-2; ATP-induced calcium, Fluo-8 fluorescence; inhibition, % at 5.6 µM; hit rate 9.3% among 1,100; AID 492965, 2010;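 active = inhibition above a per-plate limit, the mean inhibition of that plate's test compounds plus 3 SD, cut at about 25% in these data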;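 note: 0% = ATP challenge with DMSO and 100% = DMSO without ATP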
OX1R HTRF confirm: OX1R (HCRTR1) antagonists, confirmation, cell-based, HTRF; shares compounds with OX1R antag-1; hit rate 49% among 1,800; inhibition, % at 6.6 µM; OX1R-expressing cells, HTRF antagonist assay; in the data active = inhibition above about 55%;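 note: CHO cells expressing OX1R stimulated with orexin A at about EC80; 0% = agonist challenge alone and 100% = reference antagonist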
CHO-K1 HTRF: signal inhibition in parental CHO-K1 cells, counter-screen for OX1R antagonist project, cell-based, HTRF; hit rate 48% among 1,800; HTRF counterscreen; shares compounds with OX1R antag-1; inhibition, % at 6.6 µM; AID 493232, 2011; in the data active = inhibition above about 17%;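 note: 0% = agonist challenge with vehicle and 100% = vehicle alone without agonist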
The depositor's hits bear a star; nt = no result shown. Rows were chosen to be rich in hits. Some 4.6% of all compounds tested hit in one or more screens of this group.

SMILES	TAAR1 agonist	GPR7 antag	OX1R antag-1	OX1R antag-2	TAAR1 antag	CHO parental Ca	OX1R Ca confirm	CHO Ca triplic	OX1R HTRF confirm	CHO-K1 HTRF
COC(=O)c1nn(-c2ccc(OC)cc2)c(=O)c2c(N)sc(C)c12	2	-2	83*	-19	4	-12	nt	nt	43	43*
CC(/C=N/NC(=O)c1cc(-c2cccs2)[nH]n1)=C\c1ccccc1	15	-5	88*	45*	35	-15	45*	-2	73*	11
CC(NC(=O)c1c(N)[nH]c(C(=O)c2ccc(Cl)cc2)c1-c1ccc(Br)cc1)c1cccc2ccccc12 (centres undefined)	1	nt	nt	nt	-16	nt	nt	nt	nt	nt
O=C(Nc1ccc2c(c1)OCCO2)C(C1CC1)N1CCN(c2ccc(C(F)(F)F)cn2)CC1 (centres undefined)	0	nt	nt	nt	-12	nt	nt	nt	nt	nt
CCCCNC(=O)C[C@@H]1C[C@@]2(C(=O)OCC)CCCC=C2N(Cc2ccc3c(c2)OCO3)C1=O	1	nt	nt	nt	-6	nt	nt	nt	nt	nt
Cc1cnn2c(C3CC3)ccnc12	3	3	10	22	-27	3	2	-6	nt	nt
CCOC(=O)C1=CC[C@@H](c2cccc(C)c2)N(S(=O)(=O)c2ccc(C)cc2)[C@H]1C(=O)OCC	10	nt	22	36	-4	-6	-10	2	nt	nt
CC1CC(C)CN(C(=O)CNC(=O)c2sc3ccccc3c2Cl)C1 (centres undefined)	0	nt	70*	55*	-3	-26	27	-11	83*	8
C=C(C)C(COc1c2occc2cc2ccc(=O)oc12)OC(C)(C)C(O)COc1c2occc2cc2ccc(=O)oc12 (centres undefined)	16	nt	84*	61*	58*	-24	39*	-5	88*	-1
Cc1ccc(NC(=O)CSCC(=O)Nc2ccc(S(=O)(=O)N3CCOCC3)cc2)cc1	4	-9	8	-20	4	-11	nt	nt	nt	nt
CCN(CC(=O)Nc1c(F)cccc1F)C(=O)c1cccc(S(=O)(=O)N(C)c2ccccc2)c1	3	nt	29	-2	-14	-17	nt	nt	nt	nt
COc1ccc(C(C(=O)NC2CCCC2)N(C(=O)c2ccco2)c2ccccc2OC)cc1 (centres undefined)	1	-3	27	-19	-18	-34	nt	nt	nt	nt
Cc1occc1-c1nnc(SCC(=O)NCCc2ccccc2)n1C(C)c1ccccc1 (centres undefined)	6	-1	83*	64*	8	-31	30*	-8	77*	-4
O=S(=O)(c1cccc2nsnc12)N1CCN(c2ncccn2)CC1	7	-6	84*	-16	21	-17	nt	nt	25	20*
CC(=O)OCC1=C(C(=O)OC(C)(C)C)N2C(=O)[C@@H](NC(=O)Cc3ccccc3)[C@H]2SC1	-1	nt	nt	nt	-22	nt	nt	nt	nt	nt
Oc1ccc(C[C@H]2CN([C@@H](Cc3cccc(O)c3)CN3CCC[C@@H]3CN3C(=S)NC[C@@H]3Cc3ccccc3)C(=S)N2CC2CCCCC2)cc1	0	nt	nt	nt	-15	nt	nt	nt	nt	nt
CCc1ccc(-c2cc(C)no2)cc1S(=O)(=O)NCCCN1CCN(c2ccccc2)CC1	3	11	41*	33	32	5	13	-6	31	-1
COc1ccccc1NC(=O)Nc1ccc(-n2ccc(C(F)(F)F)n2)cc1	3	-4	7	34	-22	-3	5	4	nt	nt
CC(=O)Nc1c(C(=O)Nc2ccc3c(c2)OCO3)oc2ccccc12	4	-13	21	-16	-20	-8	nt	nt	nt	nt
O=C(Nc1ccc(F)cc1)C1CCCN1S(=O)(=O)c1ccc(Br)cc1 (centres undefined)	-2	-14	81*	32	-7	-19	38*	-10	89*	-4
CCc1nnc(N/N=C/c2ccccc2Cl)n1N	0	-10	96*	-6	6	4	nt	nt	19	13
CC(=O)NC(Cc1c[nH]c2ccccc12)C(=O)N/N=C/c1ccccc1 (centres undefined)	6	-11	73*	64*	-12	2	36*	-1	72*	0
CCOc1ccc(S(=O)(=O)N2CCCC(C(=O)NC3CC3)C2)cc1Cl (centres undefined)	3	nt	16	-37	-17	-14	nt	nt	nt	nt
COc1cccc2sc3cc(C#CC4(O)CCCCC4)ccc3c(=O)c12	21	nt	80*	87*	39	-4	55*	-13	87*	15
NC(=O)c1c(N)[nH]c(C(=O)c2ccccc2)c1-c1ccccc1	7	nt	nt	nt	-11	nt	nt	nt	nt	nt
SMILES	TAAR1 agonist	GPR7 antag	OX1R antag-1	OX1R antag-2	TAAR1 antag	CHO parental Ca	OX1R Ca confirm	CHO Ca triplic	OX1R HTRF confirm	CHO-K1 HTRF
COc1cc(/C=C2\SC(=O)NC2=O)ccc1Oc1cnccn1	-1	-5	21	9	-9	8	nt	nt	nt	nt
CC(=O)Nc1ccc(S(=O)(=O)N2CCSC2c2ccccc2Cl)cc1 (centres undefined)	31	10	39	26	26	22	7	5	nt	nt
CC(NC(C)c1ccccc1Cl)C(=O)Nc1cccc(S(=O)(=O)N2CCCCC2)c1 (centres undefined)	5	nt	88*	89*	-9	-21	80*	-14	89*	-1
CC[N+]1(C)CCC(O)(c2ccc(OC)cc2)C(C(=O)c2ccc(OC)cc2)C1 (centres undefined)	2	nt	nt	nt	1	nt	nt	nt	nt	nt
O=C(Nc1nccs1)C1CCCN1S(=O)(=O)c1ccc(F)cc1 (centres undefined)	10	2	75*	44*	4	-20	8	-5	31	-5
N#Cc1c(NC(=S)NC(=O)c2ccccc2)sc2c1CCCC2	4	2	14	-24	-15	-12	nt	nt	nt	nt
N#CCC(=O)Nc1ccc(C(=O)Nc2cccnc2)cc1	1	-5	91*	32	-13	-2	3	13	23	-3
O=C(COC(=O)/C=C/c1ccccc1)Nc1ccc2c(c1)OCCO2	4	nt	-1	-8	-3	-12	nt	nt	nt	nt
COc1ccccc1N1CCN(CC(=O)Nc2c(C)n[nH]c2C)CC1	10	-6	21	-20	-6	-8	nt	nt	nt	nt
COc1ccc(-c2ccc3c(n2)CCCN3S(=O)(=O)c2ccc(C#N)cc2)cc1	1	nt	nt	nt	-29	nt	nt	nt	nt	nt
